Consider twelve compounds from article PMC3514014 (Molecular and biochemical parasitology, 2010).

The subject of assay [1] is cathepsin C. Particulars: cited from earlier work.
Assay [2] deals with recombinant human cathepsin C. In kind it is biochemical. Conditions: for Km / kcat: 25 °C, pH 6.0, 30 mM chloride, mean ± SD, triplicate.
Assay [3] has as its target T1, recombinant DPAP1 (rDPAP1) (Plasmodium falciparum, UniProt Q8IIJ9).
T1 sequence (Q8IIJ9 28-209 limits assumed): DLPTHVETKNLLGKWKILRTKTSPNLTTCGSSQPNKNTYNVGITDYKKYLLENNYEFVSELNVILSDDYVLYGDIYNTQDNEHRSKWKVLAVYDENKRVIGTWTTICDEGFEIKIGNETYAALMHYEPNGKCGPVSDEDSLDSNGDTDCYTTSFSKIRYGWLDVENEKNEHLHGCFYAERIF
T1 sequence (Q8IIJ9 370-599 limits assumed): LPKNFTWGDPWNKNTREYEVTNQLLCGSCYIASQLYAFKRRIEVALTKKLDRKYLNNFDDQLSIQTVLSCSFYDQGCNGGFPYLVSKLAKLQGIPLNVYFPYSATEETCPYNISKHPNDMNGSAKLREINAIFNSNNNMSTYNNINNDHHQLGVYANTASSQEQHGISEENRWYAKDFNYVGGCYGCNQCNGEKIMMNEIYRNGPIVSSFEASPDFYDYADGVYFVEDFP
T1 sequence (Q8IIJ9 600-700 limits assumed): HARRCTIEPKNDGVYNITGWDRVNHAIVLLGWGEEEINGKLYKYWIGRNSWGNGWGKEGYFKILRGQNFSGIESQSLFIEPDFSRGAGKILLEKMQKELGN
The class given is biochemical. Particulars: for Km / kcat: rDPAP1, 25 °C, pH 6.0, 30 mM chloride, mean ± SD, triplicate, NH = no hydrolysis; for hydrolysis of the substrate: recombinant DPAP1, concentrations up to 500 μM.

Assay [4] has as its target T2, native DPAP1 (nDPAP1) (Plasmodium falciparum, UniProt Q8IIJ9).
T2 sequence (Q8IIJ9 28-209 limits assumed): T1 sequence (Q8IIJ9 28-209 limits assumed)
T2 sequence (Q8IIJ9 370-599 limits assumed): T1 sequence (Q8IIJ9 370-599 limits assumed)
T2 sequence (Q8IIJ9 600-700 limits assumed): T1 sequence (Q8IIJ9 600-700 limits assumed)
The class given is biochemical. Particulars: for hydrolysis of the substrate: native DPAP1, concentrations up to 500 μM; for kcat: nDPAP1, 25 °C, pH 6.0, 30 mM chloride, mean ± SD, triplicate, NH = no hydrolysis.

Assay [5] concerns the target T1, recombinant DPAP1 (rDPAP1). The experiment in a line: Inhibition of recombinant DPAP1. The class given is biochemical. Put shortly: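 Recombinant E. coli-expressed DPAP1-His6, activated by TEV cleavage, at 0.8 nM. Run at 25 °C in 50 mM sodium MES pH 6.0 with 2 mM dithiothreitol and 1 mM EDTA, total chloride held at 30 mM with NaCl. Fluorogenic release read against an AMC standard, in triplicate. Rates taken from linear progress-curve segments after ~15 min lag; Ki by Dixon method.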

For assay [6], the system named is cathepsin C. Conditions: cited from earlier work. This is another data set of the same source.
For assay [7], the target named is T2, native DPAP1 (nDPAP1). The experiment in a line: Inhibition of native DPAP1. Particulars: Fig. 4 and Fig. S4, stated in words. The class given is biochemical.
The test system of assay [8] is cathepsin C. The experiment in a line: Inhibition of cathepsin C under the DPAP1 assay conditions. The class given is biochemical, human. Particulars: assay conditions used for DPAP1.
Setting [9] is: recombinant DPAP1, Fig. 4 and Fig. S4, stated in words.

Where a SMILES comes first, the peptide text is derived from it. Where no end group is shown, it is not given here. The star is where a group is joined. ACC = NC(=O)Cc1cc(=O)oc2cc(N*)ccc12; AMC = Cc1cc(=O)oc2cc(N*)ccc12

As to `NC(Cc1ccccc1)C(=O)NCC(=O)O` (racemic) [DL-Phe-Gly], the “inhibition of cathepsin C” value in the assay on cathepsin C [1] is recorded as “competitively inhibited”.

In the case of `Cc1cc(=O)oc2cc(NC(=O)[C@H](CCCN=C(N)N)NC(=O)[C@@H](N)CCCN=C(N)N)ccc12` [Arg-Arg-AMC] (H-Arg-Arg-{AMC}), in assay [2], the “turnover of the substrate” value is recorded as “no turnover”.

As usually defined, the Km is the substrate concentration at which the rate is half of its maximum. In general, kcat refers to the maximal rate divided by the concentration of active sites. `CC[C@H](C)[C@H](N)C(=O)N[C@@H](CCCNC(=N)N)C(=O)Nc1ccc2c(CC(N)=O)cc(=O)oc2c1` [Ile-Arg-ACC]: in assay [3], the Km was 3.9 ± 0.2 µM and the kcat came to 0.072 ± 0.003 s⁻¹. In assay [2], the Km is 28 ± 2 µM and the kcat stood at 17 ± 1 s⁻¹.

In the case of `N[C@@H](Cc1ccccc1)C(=O)N[C@@H](Cc1ccccc1)C(=O)O` [L-Phe-L-Phe] (H-Phe-Phe-OH), in the assay on cathepsin C [1], the “inhibition of cathepsin C” value is reported as “competitively inhibited”.

As usually defined, the Ki is the equilibrium dissociation constant of an inhibitor or competing ligand from its target. In the case of `N=C(N)NCCC[C@H](NC(=O)[C@@H](N)Cc1ccccc1)C(=O)Nc1ccc2c(CC(N)=O)cc(=O)oc2c1` [Phe-Arg-ACC] (H-Phe-Arg-{ACC}), the “hydrolysis of the substrate” value (in assay [3]; at native DPAP1 (nDPAP1) [4]) was “no hydrolysis was observed” throughout. In addition, the “kinetic behaviour as substrate” value in assay [2] (Fig. S3) is on record as “substrate inhibition was observed”. For the same compound, in assay [5] (rDPAP1, hydrolysis of Pro-Arg-AMC, Dixon analysis), the mode of inhibition result is recorded as “purely competitive”. Besides, the Ki in assay [5] (rDPAP1, inhibition of hydrolysis of Pro-Arg-AMC, Dixon analysis) worked out at 2200 nM.

Take `Cc1cc(=O)oc2cc(NC(=O)[C@H](CCCN=C(N)N)NC(=O)[C@@H]3CCCN3)ccc12` [Pro-Arg-AMC] (H-Pro-Arg-{AMC}): the values for the Km in assay [3] and in assay [2] were 79 ± 2 µM and 130 ± 10 µM, respectively. For the same compound, the catalytic constant (kcat) in assay [3] was found to be 1.8 ± 0.1 s⁻¹; in assay [2] it was 490 ± 10 s⁻¹; at native DPAP1 (nDPAP1) [4], 6.2 ± 0.4 s⁻¹.

Turning to `CC(C)[C@H](N)C(=O)N[C@@H](CCCNC(=N)N)C(=O)Nc1ccc2c(CC(N)=O)cc(=O)oc2c1` [Val-Arg-ACC] (H-Val-Arg-{ACC}), the Km in assay [3] is 20 ± 1 µM; in assay [2], 51 ± 8 µM. The turnover number (kcat) came to 0.72 ± 0.02 s⁻¹ in assay [3], 180 ± 10 s⁻¹ in assay [2] and 3.5 ± 0.1 s⁻¹ at native DPAP1 (nDPAP1) [4].

For the compound `Cc1cc(=O)oc2cc(NC(=O)C(Cc3ccccc3)NC(=O)C(N)C(C)C)ccc12` (stereo not drawn) [Val-Phe-AMC] (H-Val-Phe-{AMC}; configuration not given here), the “increase in kcat/Km relative to Pro-Phe-AMC” value with cathepsin C [6] is listed as 10 fold.

On to `CC[C@H](N)C(=O)NNC(=O)N[C@@H](CCc1ccccc1)C(=O)N[C@@H](C)Cc1cccc(F)c1` [compound 1, 1-(2S-2-aminobutanoyl)-4-{2S-N-[2S-3-(m-fluorophenyl)propan-2-yl-amide]-4-phenylbutan-2-yl-amide}semicarbazide], for which the inhibition constant Ki result (on native DPAP1 (nDPAP1) [7]; in assay [5] (setting [9])) was “sub-nanomolar” throughout. In the assay with cathepsin C [8], the type of inhibition entry is reported as “slow, tight-binding inhibitor”.

In the case of `CC[C@H](N)C(=O)NC(C#N)Cc1ccccc1` (stereo partly shown) [compound 2, S-2-aminobutyryl-phenylalanine-nitrile], the Ki result (at native DPAP1 (nDPAP1) [7]; in assay [5] (setting [9])) was “single-digit nanomolar” in each case.

With `NC(=O)[C@@H](N)Cc1ccccc1` [phenylalaninamide], in the assay on cathepsin C [1], the “inhibition of cathepsin C” value is reported as “competitively inhibited”.

Regarding Arg-Arg-{ACC}, the “hydrolysis of the substrate” value (in assay [3]; on native DPAP1 (nDPAP1) [4]) was “no hydrolysis was observed” in each case.
